PfG6PD inh = PfG6PD (Plasmodium falciparum) enzyme inhibition; PfGluPho enzyme, NADPH resazurin-diaphorase fluorescence; inhibition, % at 20 µM; 350,000 tested, 0.78% active; AID 504690;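 active = inhibition reaching at least a set limit at 20 µM in the primary screen, cut at about 59% in these data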
Apaf-1 inh = inhibitors of human Apaf-1 apoptosome; reconstituted apoptosome caspase-3 activity, DEVD-Rh110 fluorescence; 330,000 tested, 0.71% active; O14727; inhibition, % at 20 µM; active = inhibition of at least 40% at 20 µM
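Material: reconstituted apoptosome with Apaf-1, cytochrome c, caspase-9, procaspase-3, dATP / Buffer or medium: pH 7.5 Hepes buffer with CHAPS, BSA, DTT / Also added: cytochrome c with DEVD-Rh110 / Schedule: compound with Apaf-1, dATP, procaspase-3 30 min, then 50 min reaction, room temperature / Technique: rhodamine 110 fluorescence at Ex 480/Em 540 nm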
PfM18AAP inh-1 = PfM18AAP enzyme inhibition | inhibition, % at 7.35 µM | 290,000 tested, 1.2% active | AID 1822 | recombinant PfM18AAP, H-Glu-NHMec fluorogenic cleavage;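 active = inhibition above the campaign mean inhibition over all tested compounds plus 3 SD, cut at about 28% in these data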
UBC13 polyUb = human UBC13 polyubiquitination inhibition; P61088; UBC13 polyubiquitin chain formation, TR-FRET; inhibition, % at 20 µM; 330,000 tested, 0.47% active; AID 485273; in the data active = inhibition above about 45%, passing the limit was not always enough
Target sequence (P61088 whole entry, looked up): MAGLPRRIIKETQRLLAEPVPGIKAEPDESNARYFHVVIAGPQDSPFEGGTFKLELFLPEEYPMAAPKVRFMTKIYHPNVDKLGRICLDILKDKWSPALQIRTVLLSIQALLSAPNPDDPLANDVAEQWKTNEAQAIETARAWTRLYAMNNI
ZTA counter = ZTA (EBV) inhibition in EBNA-1 counter-screen | P03206 | ZTA-DNA binding, fluorescence polarization | inhibition, % at 11 µM | 320,000 tested, 0.15% active | AID 2234; in the data active = inhibition above about 33%
Target sequence (P03206 whole entry, looked up): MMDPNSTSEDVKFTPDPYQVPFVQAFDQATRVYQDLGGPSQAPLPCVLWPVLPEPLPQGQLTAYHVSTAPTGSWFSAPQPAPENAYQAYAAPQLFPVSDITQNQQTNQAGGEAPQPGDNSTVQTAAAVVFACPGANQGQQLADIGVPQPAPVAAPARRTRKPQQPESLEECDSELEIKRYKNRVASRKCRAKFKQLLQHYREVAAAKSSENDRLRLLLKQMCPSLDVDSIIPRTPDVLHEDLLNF
EBNA-1 inh = blocks EBNA-1 binding to DNA; EBNA-1 DNA binding, fluorescence polarization; inhibition, % at 14.8 µM; 300,000 tested, 0.34% active; AID 1950; in the data active = inhibition above about 28%
PfM18AAP inh-2 = confirmation of Plasmodium falciparum M18 aspartyl aminopeptidase inhibitors; shares compounds with PfM18AAP inh-1; recombinant PfM18AAP, H-Glu-NHMec fluorogenic cleavage; inhibition, % at 7.35 µM; 2,400 tested, 28% active;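 active = mean inhibition over replicate wells above the hit cutoff set for the earlier primary screen, cut at about 29% in these data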
CTSL1 counter = Cathepsin L (human) inhibition, confirmation. inhibition, % at 5.96 µM. purified cathepsin L1, Z-Leu-Arg-MCA fluorescence. 2,400 tested, under 10 active. shares compounds with PfM18AAP inh-1;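 active = average inhibition across replicates above the hit cutoff set in the earlier primary screen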
Target sequence (P07711 whole entry, looked up): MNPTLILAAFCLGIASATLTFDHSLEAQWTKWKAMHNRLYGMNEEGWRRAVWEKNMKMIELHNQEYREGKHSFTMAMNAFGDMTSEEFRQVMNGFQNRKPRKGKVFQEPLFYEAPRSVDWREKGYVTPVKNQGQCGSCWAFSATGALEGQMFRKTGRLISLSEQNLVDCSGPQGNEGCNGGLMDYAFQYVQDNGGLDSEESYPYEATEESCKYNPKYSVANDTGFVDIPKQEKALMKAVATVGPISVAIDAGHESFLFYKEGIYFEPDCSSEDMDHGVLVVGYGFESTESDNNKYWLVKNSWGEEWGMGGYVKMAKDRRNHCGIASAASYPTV
Zta DNA confirm = EBV ZTA DNA binding inhibition, confirmation. shares compounds with ZTA counter. Zta-ZRE DNA binding, fluorescence polarization. inhibition, % at 11.1 µM. 320 tested, 30% active;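 active = mean inhibition across triplicate runs above the hit threshold derived for the original primary screen, cut at about 33% in these data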
EBNA1 counter = counter-screen for ZTA inhibitors: EBNA-1 DNA binding inhibition | fluorescence polarization | AID 2362 | inhibition, % at 14.8 µM | 320 tested, under 10 active | shares compounds with ZTA counter
Apaf-1 inh conf2 = Apaf-1 inhibition, single-dose confirmed; inhibition, % at 20 µM; AID 504614; reconstituted apoptosome, caspase-3 DEVD-Rh110 fluorescence; 1,800 tested, 25% active; shares compounds with Apaf-1 inh;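 active = mean inhibition of at least 40% at 20 µM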
Rh110 quench = interferes with Rh110 fluorescence, flagging false Apaf-1 inhibitors; Rh110 fluorescence interference, quenched caspase reaction; shares compounds with Apaf-1 inh; activation (fluorescence interference), % at 20 µM; 1,800 tested, under 10 active;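 active = signal rise of 40% or more at 20 µM, treated as a fluorescence artifact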
Apaf1 inh interf = counter-screen for Apaf-1 inhibitors: fluorescence interference, dose response; shares compounds with Apaf-1 inh; fluorescence interference counterscreen, Apaf-1 assay format; IC50, µM; 460 tested, under 10 active; AID 588538
PfG6PD confirm = PfG6PD inhibition, single-dose confirmed; shares compounds with PfG6PD inh; recombinant PfGluPho, NADPH-diaphorase-resazurin fluorescence; inhibition, % at 20 µM; 2,400 tested, 34% active; AID 504753;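 active = inhibition of at least 50% at 20 µM in any single replicate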
Diaphorase 10uM = diaphorase inhibition or oxidation at 10 uM NADPH. AID 504862. shares compounds with PfG6PD inh. diaphorase-coupled resazurin reduction, fluorescence, NADPH 10 uM. 820 tested, 39% active. inhibition, % at 20 µM;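 active = average inhibition reaching 50% or more with the compound at 20 µM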;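 also: resorufin red fluorescence formed as diaphorase reduces resazurin using NADPH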
Diaph ctr 30uM = inhibits diaphorase or oxidizes, flagging false PfG6PD hits | inhibition, % at 20 µM | 820 tested, 29% active | shares compounds with PfG6PD inh | Diaphorase/resazurin coupled assay, resorufin fluorescence, 30 uM NADPH;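 active = inhibition averaging 50% or more, tested at 20 µM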
Large screens that a line does not name were inactive (follow-up assays come after a bar, where shown). Shown are actives, neighbours in structure and some others; about 2.9% of the full set was active somewhere. Unless noted, no rule for the calls is given here.

O=[N+]([O-])c1ccc(N2CCN(c3ccc(O)cc3)CC2)cn1	PfG6PD inh 62, PfM18AAP inh-1 41 | PfM18AAP inh-2 inactive | CTSL1 counter inactive | PfG6PD confirm inactive
COc1ccc(OC)c(/C=C2\NC(=O)NC2=O)c1	none
Nc1c(C(=O)Nc2ccc(F)cc2)sc(=S)n1-c1ccccc1F	PfG6PD inh 99, PfM18AAP inh-1 48 | PfM18AAP inh-2 inactive | CTSL1 counter inactive | PfG6PD confirm 56 | Diaphorase 10uM inactive | Diaph ctr 30uM inactive
O=C(COC(=O)c1cnccn1)c1ccc([N+](=O)[O-])cc1	PfG6PD inh 78.8, PfM18AAP inh-1 39.8 | PfM18AAP inh-2 inactive | CTSL1 counter inactive | PfG6PD confirm 67.5 | Diaphorase 10uM inactive | Diaph ctr 30uM inactive
Clc1ccc(OCc2nn3c(-c4ccccc4)nnc3s2)c(Cl)c1	none
Cc1c(CCC(=O)NCCCCCC(=O)O)c(=O)oc2c(C)c3oc4c(c3cc12)CCCC4	none (no result: ZTA counter, EBNA-1 inh)
CC1(c2ccc([N+](=O)[O-])cc2)Nc2ccccc2S1 (stereo unspecified)	PfG6PD inh 72.3, PfM18AAP inh-1 35.5 | PfM18AAP inh-2 inactive | CTSL1 counter inactive | PfG6PD confirm inactive
O=C(CC1NC(=O)NC1=O)Nc1ccccc1 (stereo unspecified)	none
CCN(CC)C(=O)c1c(C)[nH]c(=S)c(C#N)c1-c1ccco1	PfG6PD inh 61.5, PfM18AAP inh-1 56.4 | PfM18AAP inh-2 inactive | CTSL1 counter inactive | PfG6PD confirm 50.6 | Diaphorase 10uM inactive | Diaph ctr 30uM inactive
Cc1ccc(N2CC(C(=O)OCC(=O)c3ccc([N+](=O)[O-])cc3)CC2=O)cc1 (stereo unspecified)	PfG6PD inh 60, PfM18AAP inh-1 38 | PfM18AAP inh-2 inactive | CTSL1 counter inactive | PfG6PD confirm 57 | Diaphorase 10uM inactive | Diaph ctr 30uM inactive
CCOC(=O)C1=C(CS(=O)(=O)c2ccc(C)cc2)NC(=O)NC1c1cc(OC)c(O)c(OC)c1 (stereo unspecified)	none
CNCc1ccccc1Sc1ccc(O)c(O)c1	PfG6PD inh 97.9, PfM18AAP inh-1 50.8 (no result: Apaf-1 inh, UBC13 polyUb) | PfM18AAP inh-2 69.7 | CTSL1 counter inactive | PfG6PD confirm 94.9 | Diaphorase 10uM 72.5 | Diaph ctr 30uM 61.1
Cc1ccccc1CNC(=O)c1ccccc1N(C)S(=O)(=O)c1ccccc1	none
COc1ccc(Br)cc1CNc1ccc(O)cc1	PfG6PD inh 68, Apaf-1 inh 95, PfM18AAP inh-1 42, ZTA counter 40 | PfM18AAP inh-2 inactive | CTSL1 counter inactive | Zta DNA confirm inactive | EBNA1 counter inactive | Apaf-1 inh conf2 inactive | Rh110 quench inactive | PfG6PD confirm inactive
Cc1cc(O)c(-c2cc(O)c(C)cc2O)cc1O	PfG6PD inh 111.5, PfM18AAP inh-1 71.2 | PfM18AAP inh-2 51.2 | CTSL1 counter inactive | PfG6PD confirm 109.7 | Diaphorase 10uM 72.6 | Diaph ctr 30uM inactive
C[C@H](CO)N1C[C@H](C)[C@@H](CN(C)S(=O)(=O)c2cccs2)Oc2c(NC(=O)C3CC3)cccc2C1=O	none (no result: PfM18AAP inh-1, ZTA counter, EBNA-1 inh)
Cc1ccccc1OCC(=O)NCC(=O)OCC(=O)c1ccc([N+](=O)[O-])cc1	PfG6PD inh 70, PfM18AAP inh-1 46 | PfM18AAP inh-2 inactive | CTSL1 counter inactive | PfG6PD confirm 52 | Diaphorase 10uM inactive | Diaph ctr 30uM inactive
COc1cccc(/C=C/C(=O)NNC(=O)c2ccco2)c1OC	none (no result: PfM18AAP inh-1, EBNA-1 inh)
COc1ccc(C(=S)N2CCN(c3ccccc3Cl)CC2)cc1OC	none
CCOC(=O)c1c(C)n(-c2ccc(C)cc2)c2c(C(C(C)=O)C(=O)O)c(Br)c(O)c(O)c12 (stereo unspecified)	PfG6PD inh 105, Apaf-1 inh 50, PfM18AAP inh-1 65 | PfM18AAP inh-2 37 | CTSL1 counter inactive | Apaf-1 inh conf2 62 | Rh110 quench inactive | Apaf1 inh interf inactive | PfG6PD confirm 101 | Diaphorase 10uM inactive | Diaph ctr 30uM inactive
CCCc1cc(=O)oc2cc(C)cc(OCC(=O)NC3CC3)c12	none
NC(=O)c1ncn([C@@H]2O[C@H](CNCc3ccc(OCC(=O)Nc4ccccn4)cc3)[C@@H](O)[C@H]2O)n1	none (no result: Apaf-1 inh, PfM18AAP inh-1, UBC13 polyUb, ZTA counter, EBNA-1 inh)
COC(=O)c1[nH]c2cccc(Cl)c2c1NC(=O)CN(C)C1CCCCC1	none
CCCC1=NN2C(=N)/C(=C\c3cc(C)n(Cc4ccccc4)c3C)C(=O)N=C2S1	none
Oc1ccc(N2CCN(c3ncnc4sc(-c5ccccc5)cc34)CC2)cc1	PfG6PD inh 71.8, PfM18AAP inh-1 43.5 (no result: Apaf-1 inh, UBC13 polyUb, ZTA counter, EBNA-1 inh) | PfM18AAP inh-2 inactive | CTSL1 counter inactive | PfG6PD confirm inactive
c1cc2c(cc1NC1CCCCCC1)OCO2	PfG6PD inh 62, PfM18AAP inh-1 53 | PfM18AAP inh-2 inactive | CTSL1 counter inactive | PfG6PD confirm 61 | Diaphorase 10uM inactive | Diaph ctr 30uM inactive
O=C(CNC(=O)c1cccs1)NCC(=O)OCC(=O)c1ccc([N+](=O)[O-])cc1	PfG6PD inh 67, PfM18AAP inh-1 46 | PfM18AAP inh-2 inactive | CTSL1 counter inactive | PfG6PD confirm 63 | Diaphorase 10uM inactive | Diaph ctr 30uM inactive
C[C@@H]1CN([C@@H](C)CO)C(=O)c2cc(Br)cnc2O[C@@H]1CN(C)S(=O)(=O)c1ccc(F)cc1	none (no result: Apaf-1 inh, PfM18AAP inh-1, UBC13 polyUb, ZTA counter, EBNA-1 inh)
CCCCNc1c(-c2ccc(OC)c(Sc3ccc(OC)cc3)c2)nc2ccccn12	none (no result: PfM18AAP inh-1)
CC(C)OCCOc1ccc2oc(-c3ccco3)cc(=O)c2c1	none
O=C(Nc1ccc(N2CCOCC2)cc1)Nc1ccc2nc(-c3ccco3)c(-c3ccco3)nc2c1	none

Bioassay records deposited in PubChem BioAssay by several laboratories.
